Experiments:
KB [1] = assay: Antiviral activity was estimated by HSV-1 ELISA method.; assay type: functional, cell-based; details: Homo sapiens
Procedure, shortened: (§1)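 HSV-1 S-148 strain was assayed by enzyme immunoassay (ELISA) in quadruplicate wells. The reported value is the average IC50, taken from linear regression of percent inhibition against log drug concentration. Acyclovir served as the positive control, and sets were rejected if it deviated more than 1.5 standard deviations from its mean.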

HFF [2] = assay: Antiviral activity was determined by the HCMV plaque assay using HFF cells; assay type: functional, cell-based; details: Homo sapiens
Procedure, shortened: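 HCMV Towne strain (plaque-purified isolate Po) on HFF monolayers grown in MEM with Earle's salts and 10% FBS. Inoculum held approximately 50 PFU. Compounds were dissolved in the overlay medium and plaques counted. IC50 came from linear regression of percent inhibition against log concentration. Ganciclovir was the positive control.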

HFF [3] = assay: Cytotoxicity in HFF cells was estimated by the visual scoring of cells not affected by virus infection in the plaque reduction assay.; details: Homo sapiens
L1210 [4] = assay: The in vitro cytotoxicity against L1210 cells was evaluated; assay type: functional, cell-based; details: Mus musculus
Procedure, shortened: (§2)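 L1210 cells were grown in static suspension in Fischer's medium with 10% heat-inactivated horse serum. Cells were counted at 0, 48 and 96 h across a range of compound concentrations. Growth rate is the ratio of control to treated population-doubling time; the 48–96 h rate was used if growth slowed. IC50 is the concentration giving 50% of control growth rate; highest concentration tested was 100 μM.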

KB [5] = assay: Cytotoxicity in KB cells.; assay type: functional, cell-based; details: Homo sapiens
Procedure, shortened: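 KB cells grown in MEM with Hank's salts and 5% FBS. Growth was measured spectrophotometrically by crystal violet staining 2 days after drug treatment, in quadruplicate wells. IC50 was taken from linear regression of percent inhibition against log concentration. 2-Acetylpyridine thiosemicarbazone was the positive control.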

KB [6] = assay: Antiviral activity was estimated by HSV-1 ELISA method (data of single experiment); assay type: functional, cell-based; details: Homo sapiens; procedure, shortened: as §1
L1210 [7] = assay: cytotoxicity in L1210 cell culture(cell proliferation inhibited by 50%); assay type: functional, cell-based; details: Mus musculus; procedure, shortened: as §2
L1210 [8] = assay: Cytotoxicity in L1210 cell culture(cell proliferation inhibited by 50%); assay type: functional, cell-based; details: Mus musculus; procedure, shortened: as §2
KB [9] = assay: Antiviral activity was estimated by HSV-1 ELISA method; assay type: functional, cell-based; details: Homo sapiens; procedure, shortened: as §1
HFF [10] = assay: Antiviral activity was estimated by the HCMV yield reduction experiments.; assay type: functional; details: Homo sapiens
Procedure, shortened: (§3)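 HCMV Towne strain yield reduction assay. Results are given as IC90, derived by linear regression of percent inhibition against log drug concentration. Ganciclovir was the positive control.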

HFF [11] = assay: Antiviral activity was estimated by the HCMV yield reduction experiments; assay type: functional; details: Homo sapiens; procedure, shortened: as §3

`Nc1nnc(O)c2c1ccn2C1CCC(CO)O1` (stereo unspecified) was tested, and the IC50 (KB [1]) was over 100 µM, the IC50 (HFF [2]) was over 100 µM and the IC50 (HFF [3]) was over 100 µM. For the same molecule, the IC50 (L1210 [4]) was over 100 µM and the IC50 (KB [5]) was over 100 µM.
Work on `Nc1nnc(O)c2c1ccn2COC(CO)CO` yielded an IC50 (HFF [2]) of over 100 µM, an IC50 (HFF [3]) of over 100 µM and an IC50 (KB [6]) of over 100 µM. It also gave an IC50 (L1210 [7]) of over 100 µM and an IC50 (KB [5]) of over 100 µM.
For `Nc1nnc(O)c2c1c(Br)cn2COC(CO)CO`, the IC50 (HFF [2]) was over 100 µM, the IC50 (HFF [3]) was over 100 µM and the IC50 (L1210 [8]) was over 100 µM. It also gave an IC50 (KB [5]) of over 100 µM and an IC50 (KB [9]) of over 100 µM.
`Nc1nnc(O)c2c1ccn2[C@@H]1O[C@H](CO)[C@@H](O)[C@H]1O` gave an IC50 (KB [1]) of 90 µM and an IC50 (HFF [3]) of over 100 µM.
In the case of `Nc1n[nH]c(=O)c2c1c(Br)cn2[C@@H]1O[C@H](CO)[C@@H](O)[C@@H]1O`, the IC50 (KB [1]) is reported as 20 µM, the IC50 (HFF [2]) is reported as 2.7 µM and the IC50 (HFF [3]) is reported as 32 µM. For the same molecule, the IC90 (HFF [10]) was 6.3 µM, the IC50 (L1210 [4]) was 18 µM and the IC50 (KB [5]) was 15 µM.
`Nc1nnc(O)c2c1ccn2[C@@H]1O[C@H](CO)[C@@H](O)[C@@H]1O` gave an IC50 (KB [1]) of 90 µM, an IC50 (HFF [2]) of over 100 µM and an IC50 (HFF [3]) of over 100 µM. The IC50 (L1210 [4]) was 100 µM.
Molecule `Nc1n[nH]c(=O)c2c1c(Br)cn2[C@@H]1O[C@H](CO)[C@@H](O)[C@H]1O` has an IC50 (KB [1]) of 2 µM, an IC50 (HFF [2]) of 0.1 µM and an IC90 (HFF [10]) of 0.04 µM.
In the case of `Nc1n[nH]c(=O)c2c1ccn2[C@H]1C[C@H](O)[C@@H](CO)O1`, the IC50 (KB [1]) is reported as 128 µM, the IC50 (HFF [2]) is reported as over 100 µM and the IC50 (HFF [3]) is reported as over 100 µM. The IC50 (L1210 [8]) was over 100 µM and the IC50 (KB [5]) was over 100 µM.
Molecule `Nc1nnc(O)c2c1c(Br)cn2C1CCC(CO)O1` (stereo unspecified) has an IC50 (KB [1]) of 27 µM, an IC50 (HFF [2]) of 12 µM and an IC50 (HFF [3]) of 32 µM. For the same molecule, the IC90 (HFF [10]) was 10 µM, the IC50 (L1210 [4]) was 38 µM and the IC50 (KB [5]) was 10 µM.
In the case of `Nc1nnc(O)c2c1c(I)cn2C1O[C@H](CO)[C@@H](O)[C@H]1O` (stereo partly specified), the IC50 (KB [1]) is reported as 4.5 µM, the IC50 (HFF [2]) is reported as 0.4 µM and the IC90 (HFF [10]) is reported as 0.02 µM. For the same molecule, the IC50 (L1210 [4]) was 0.02 µM.
Work on `Nc1nnc(O)c2c1c(Cl)cn2C1O[C@H](CO)[C@@H](O)[C@H]1O` (stereo partly specified) yielded an IC50 (KB [1]) of 6.8 µM, an IC50 (HFF [2]) of 0.2 µM and an IC90 (HFF [10]) of 0.7 µM.
Work on `Nc1nc2c(ncn2COC(CO)CO)c(=O)[nH]1` [GANCICLOVIR] yielded an IC50 (HFF [2]) of 7.7 µM, an IC50 (KB [6]) of 3.5 µM and an IC90 (HFF [11]) of 1.8 µM.

From ChEMBL document CHEMBL1129959, “Synthesis and antiproliferative and antiviral activity of carbohydrate-modified pyrrolo[2,3-d]pyridazin-7-one nucleosides” (J Med Chem, 1997)
